Reference: ChEMBL document CHEMBL1177662, “Anti-influenza activity of phenethylphenylphthalimide analogs derived from thalidomide” (Bioorg Med Chem, 2010)
Calls of active or inactive are those of the source. No cut-off for these calls is given here.

Key:
[1] = Cytotoxicity against dog MDCK cells; assay type: cell-based, Canis lupus familiaris
In short: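 Confluent MDCK monolayers (MEM, 10% FBS, 37 °C) exposed without virus to compound (0.63–80 μM, DMSO vehicle), premixed with trypsin 30 min at 37 °C. Incubated 4 days at 34 °C, 5% CO2. Formaldehyde fixation, naphthol blue black staining of viable cells, OD630 read. Triplicate; CC50 estimated from dose–response curve.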

[2] = target: Polymerase acidic protein (Influenza A virus (A/Puerto Rico/8/1934(H1N1))) (UniProt P03433); test: Inhibition of Influenza A (A/PR/8/34/ (H1N1)) RNA polymerase acidin protein endonuclease PA domain assessed as M13mp18 ss DNA at 10 uM
In short: (§1)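 Recombinant His-tagged PA N-terminal endonuclease domain (residues 1–220), expressed in E. coli and purified by Ni-agarose and anion exchange. 0.35 μg (about 0.1 μM final) in 100 μl buffer at pH 7.3, with 1 μg M13mp18 circular ssDNA substrate and compound at 1 or 10 μM. A no-enzyme control was included. Digestion read by agarose electrophoresis with ethidium bromide staining.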

Influenza A virus = test: Antiviral activity against Influenza A (A/PR/8/34/ (H1N1)) infected in MDCK cells assessed as inhibition of virus-induced cell death; assay type: functional, organism-based; conditions: A/Puerto Rico/8/1934(H1N1)
In short: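 Confluent MDCK monolayers (MEM, 10% FBS, 37 °C). Compound (0.63–80 μM, DMSO vehicle) premixed with 100 TCID50 H1N1 PR8 plus trypsin for 30 min at 37 °C, then added to PBS-washed cells. Incubated 4 days at 34 °C, 5% CO2. Formaldehyde-fixed, naphthol blue black stain, OD630 read. Viability scaled to mock (100%) and virus-only (0%) wells. Triplicate; EC50 estimated from dose–response curve.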

[3] = target: Polymerase acidic protein (Influenza A virus (A/Puerto Rico/8/1934(H1N1))) (UniProt P03433); test: Inhibition of Influenza A (A/PR/8/34/ (H1N1)) RNA polymerase acidin protein endonuclease PA domain assessed as M13mp18 ss DNA at 1 uM; in short: as §1

SMILES	CC50 [1] [µM]	inhibition [2]	EC50 (Influenza A virus) [µM]	inhibition [3]
O=C1c2ccccc2C(=O)N1c1ccc(CCc2cccc(O)c2)cc1	> 80	inactive	> 80	inactive
COc1ccc(CCc2ccc(N3C(=O)c4ccccc4C3=O)cc2)cc1	–	inactive	–	inactive
COc1cccc(CCc2ccc(N3C(=O)c4ccccc4C3=O)cc2)c1	–	inactive	–	inactive
O=C1c2ccccc2C(=O)N1c1ccc(/C=C/c2ccccc2)cc1	–	inactive	–	inactive
O=C1c2c(Cl)c(Cl)c(Cl)c(Cl)c2C(=O)N1c1cccc(CCc2ccc(O)cc2)c1	–	inactive	–	inactive
COc1ccc(CCc2ccc(N3C(=O)c4c(Cl)c(Cl)c(Cl)c(Cl)c4C3=O)cc2)cc1OC	–	inactive	–	inactive
O=C1c2ccccc2C(=O)N1c1cccc(CCc2ccc(O)c(O)c2)c1	–	Active	26	inactive
O=C1c2c(Cl)c(Cl)c(Cl)c(Cl)c2C(=O)N1c1cccc(CCc2ccc(O)c(O)c2)c1	44	inactive	> 80	inactive
O=C1c2ccccc2C(=O)N1c1ccccc1CCc1ccccc1	–	inactive	–	inactive
O=C1c2c(Cl)c(Cl)c(Cl)c(Cl)c2C(=O)N1c1ccc(CCc2ccc(O)cc2)cc1	–	inactive	–	inactive
O=C1c2c(Cl)c(Cl)c(Cl)c(Cl)c2C(=O)N1c1ccccc1CCc1ccccc1	–	inactive	–	inactive
COc1ccc(CCc2cccc(N3C(=O)c4c(Cl)c(Cl)c(Cl)c(Cl)c4C3=O)c2)cc1	–	inactive	–	inactive
COc1cccc(CCc2ccc(N3C(=O)c4c(Cl)c(Cl)c(Cl)c(Cl)c4C3=O)cc2)c1	–	inactive	–	inactive
O=C1c2ccccc2C(=O)N1c1ccc(CCc2ccccc2)cc1	–	inactive	–	inactive
COc1ccc(/C=C/c2cccc(N3C(=O)c4c(Cl)c(Cl)c(Cl)c(Cl)c4C3=O)c2)cc1OC	–	inactive	–	inactive
O=C1c2c(Cl)c(Cl)c(Cl)c(Cl)c2C(=O)N1c1cccc(/C=C/c2ccc(O)c(O)c2)c1	–	inactive	–	inactive
O=C1c2c(Cl)c(Cl)c(Cl)c(Cl)c2C(=O)N1c1cccc(/C=C\c2ccccc2)c1	–	inactive	–	inactive
O=C1c2c(Cl)c(Cl)c(Cl)c(Cl)c2C(=O)N1c1cccc(/C=C/c2ccccc2)c1	–	inactive	–	inactive
O=C1c2c(Cl)c(Cl)c(Cl)c(Cl)c2C(=O)N1c1ccc(/C=C/c2ccccc2)cc1	–	inactive	–	inactive

SMILES	CC50 [1] [µM]	inhibition [2]	EC50 (Influenza A virus) [µM]	inhibition [3]
O=C1c2c(Cl)c(Cl)c(Cl)c(Cl)c2C(=O)N1c1ccccc1CCc1ccc(O)c(O)c1	–	inactive	–	inactive
COc1ccc(CCc2ccc(N3C(=O)c4c(Cl)c(Cl)c(Cl)c(Cl)c4C3=O)cc2)cc1	–	inactive	–	inactive
O=C1c2ccccc2C(=O)N1c1ccccc1CCc1ccc(O)c(O)c1	> 80	Active	48	inactive
COc1cccc(CCc2cccc(N3C(=O)c4c(Cl)c(Cl)c(Cl)c(Cl)c4C3=O)c2)c1	–	inactive	–	inactive
O=C1c2c(Cl)c(Cl)c(Cl)c(Cl)c2C(=O)N1c1ccc(CCc2ccc(O)c(O)c2)cc1	> 80	inactive	24	inactive
COc1ccc(CCc2ccccc2N2C(=O)c3c(Cl)c(Cl)c(Cl)c(Cl)c3C2=O)cc1OC	–	inactive	–	inactive
COc1ccc(CCc2cccc(N3C(=O)c4c(Cl)c(Cl)c(Cl)c(Cl)c4C3=O)c2)cc1OC	–	inactive	–	inactive
O=C1c2c(Cl)c(Cl)c(Cl)c(Cl)c2C(=O)N1c1ccc(/C=C\c2ccccc2)cc1	–	inactive	–	inactive
O=C1c2c(Cl)c(Cl)c(Cl)c(Cl)c2C(=O)N1c1ccc(CCc2cccc(O)c2)cc1	–	inactive	–	inactive
COc1ccc(CCc2ccccc2N2C(=O)c3ccccc3C2=O)cc1OC	> 80	inactive	> 80	–
COc1ccc(CCc2cccc(N3C(=O)c4ccccc4C3=O)c2)cc1OC	–	inactive	–	inactive
O=C1c2ccccc2C(=O)N1c1ccc(/C=C/c2ccc(O)c(O)c2)cc1	–	inactive	–	inactive
COc1ccc(CCc2ccc(N3C(=O)c4ccccc4C3=O)cc2)cc1OC	–	inactive	–	inactive
O=C1c2c(Cl)c(Cl)c(Cl)c(Cl)c2C(=O)N1c1ccc(CCc2ccccc2)cc1	–	inactive	–	inactive
COc1ccc(/C=C/c2ccc(N3C(=O)c4c(Cl)c(Cl)c(Cl)c(Cl)c4C3=O)cc2)cc1OC	–	inactive	–	inactive
O=C1c2c(Cl)c(Cl)c(Cl)c(Cl)c2C(=O)N1c1cccc(CCc2cccc(O)c2)c1	–	inactive	–	inactive
O=C1c2ccccc2C(=O)N1c1ccc(CCc2ccc(O)cc2)cc1	–	inactive	–	inactive
O=C1c2c(Cl)c(Cl)c(Cl)c(Cl)c2C(=O)N1c1cccc(CCc2ccccc2)c1	–	inactive	–	inactive
